Measurements from ChEMBL document CHEMBL4651341, “The discovery of a novel series of compounds with single-dose efficacy against juvenile and adult Schistosoma species” (PLoS Negl Trop Dis, 2021).
In brackets after ≈: the same amount, converted by molar mass.

Legend:
Schistosoma mansoni [1] = assay: Concentration required to kill 50% of 42 day old worms 5 days after drug treatment.; assay type: functional, organism-based; details: Puerto Rican, 120 h
Outline: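 Adult S. mansoni were perfused from CD1 mice 6 weeks post-infection and washed. They were cultured 3 pairs per well in 1 mL DMEM with 2 mM glutamine, penicillin/streptomycin and 10% FCS […] at 37 °C, 5% CO2. Viability of individual worms was scored on day 5 (120 h).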

Schistosoma mansoni [2] = assay: Concentration required to kill 50% of 21 day old worms 5 days after drug treatment.; assay type: functional, organism-based; details: Puerto Rican, 120 h
Outline: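 Juvenile S. mansoni (Puerto Rican strain) were perfused from CD1 mice 3 weeks post-infection and washed. They were cultured 6–8 per well in 200 µL DMEM with 2 mM glutamine, penicillin/streptomycin and 10% FCS at 37 °C, 5% CO2. Viability of individual worms was scored on day 5 after dosing (120 h).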

[3] = Concentration required to kill 50% MRC-5 cells as detected by Alamar blue staining; assay type: toxicity, cell-based, MRC5; details: homo sapiens, read-out: TC50 (the source's name)
[4] = Concentration required to kill 50% HepG2 cells as detected by MTT staining; assay type: toxicity, cell-based; details: homo sapiens, read-out: TC50 (the source's name)
[5] = Mean oral bioavailability in Swiss albino male mice at […] per compound (administered in a mixture of 5 compounds to 3 mice) assessed by LCMS/MS.; also: dose 2.5 mg/kg; assay type: ADME, organism-based; details: male, Swiss albino, mouse, in vivo, read-out: Bioavailability
[6] = Mean AUC inf in Swiss albino male mice at 1 mg/kg per compound (administered iv in a mixture of 5 compounds to 3 mice) assessed by LCMS/MS.; assay type: ADME, organism-based; details: mouse, in vivo; for AUC(0-inf): male, Swiss albino
Outline: (§1)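 Male Swiss albino mice (~30 g), 3 per experiment, mostly dosed as mixtures of 5 compounds iv via the lateral tail vein. Vehicle: 10% DMSO/90% 50 mM Na2HPO4 with 0.5% Tween-80. Blood sampled at 5, 15, 30 min and 1, 2, 4, 8, 24 h. Plasma stored at −20 °C and quantified by LC-MS after acetonitrile precipitation.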

[7] = Mean observed clearance in Swiss albino male mice at 1 mg/kg per compound (administered iv in a mixture of 5 compounds to 3 mice) assessed by LCMS/MS.; assay type: ADME, organism-based; details: mouse, in vivo; outline: as §1
[8] = Mean volume of distribution at steady state in Swiss albino male mice at 1 mg/kg per compound (administered iv in a mixture of 5 compounds to 3 mice) assessed by LCMS/MS.; assay type: ADME, organism-based; details: mouse, in vivo, read-out: Volume
Outline: (§2)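 Male Swiss albino mice (~30 g), 3 per experiment, mostly dosed as mixtures of 5 compounds iv via the lateral tail vein. Vehicle: 10% DMSO/90% 50 mM Na2HPO4 with 0.5% Tween-80. Plasma stored at −20 °C and quantified by LC-MS after acetonitrile precipitation.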

[9] = Mean half-life in Swiss albino male mice at 1 mg/kg per compound (administered iv in a mixture of 5 compounds to 3 mice) assessed by LCMS/MS.; assay type: ADME, organism-based; details: mouse, in vivo; outline: as §2
[10] = Mean plasma concentration at 24h in Swiss albino male mice at […] per compound (administered orally in a mixture of 5 compounds to 3 mice) assessed by LCMS/MS.; assay type: ADME, organism-based; details: mouse, po
[11] = Mean plasma concentration at 4h in Swiss albino male mice at […] per compound (administered orally in a mixture of 5 compounds to 3 mice) assessed by LCMS/MS.; assay type: ADME, organism-based; details: mouse, po
[12] = Mean time to peak plasma concentration in Swiss albino male mice at […] per compound (administered orally in a mixture of 5 compounds to 3 mice) assessed by LCMS/MS.; assay type: ADME, organism-based; details: mouse, po
[13] = Plasma protein binding determined at 10uM by LC-MS/MS.; assay type: ADME, cell-free; details: mouse
Outline: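 Equilibrium dialysis of plasma spiked at 10 µM (0.1% DMSO) against PBS pH 7.4, 6 h at 37 °C, duplicates. Both chambers analysed by LC-MS/MS after acetonitrile precipitation. % free = buffer/plasma area ratio; recovery also calculated.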

[14] = Partition coefficient of compound between n-octanol and PBS (pH7.4); assay type: physicochemical; details: octanol/water, pH 7.4
Outline: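 Shake-flask method using octanol and PBS pH 7.4, each pre-saturated with the other. Compound was shaken 2 h at 850 rpm, 25 °C, then the phases were separated by centrifugation and both layers diluted and analysed by LC-MS/MS. LogD = log(octanol AUC × relative dilution / buffer AUC).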

[15] = Percentage of parent compound remaining after incubation for 30 minutes with cyropreserved mouse hepatocytes at a concentration of 1uM compound and […], determined by LCMS; assay type: ADME, tissue-based, Hepatocyte; details: cryopreserved mouse hepatocytes, read-out: Stability
Outline: (§3)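 Compound was incubated at 1 µM final (2 µM working solution mixed 1:1 with hepatocyte suspension) in supplemented KHB pH 7.4. Conditions: 37 °C, 5% CO2, gentle mixing, duplicates. Reaction quenched with ice-cold acetonitrile containing standard; analysed by LC-MS/MS. % remaining = AUC at t / AUC at T0.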

[16] = Solubility at 25 degC of compound (diluted from DMSO) in PBS at pH 7.4 determined after 24h (1h sonication, 22h shaking, 1h sonication) by LCMS/MS; assay type: physicochemical
[17] = Percentage of parent compound remaining after incubation for 90 minutes with cyropreserved mouse hepatocytes at a concentration of 1uM compound and […], determined by LCMS; assay type: ADME, tissue-based, Hepatocyte; details: cryopreserved mouse hepatocytes, read-out: Stability; outline: as §3
[18] = male, Swiss albino, read-out: Clearance (converted)

solubility kinetic at 24 h [16] [µM]	SMILES	EC50 (Schistosoma mansoni [1]) [nM]	EC50 (Schistosoma mansoni [2]) [µM]	CC50 [3] [µM]	CC50 [4] [µM]	also measured
–	COc1ccc(-c2cnc3ccc(-c4cccc(C(C)C)c4)nn23)cc1O	5590	8.26	11.3	9.24	–
1.42 (≈ 0.529 µg/mL)	Oc1ccc(-c2cnn3ccc(-c4cccc(C(F)(F)F)c4)cc23)c(F)c1	–	2.65	–	–	bioavailability [5]: 0%; AUC(0-inf) [6]: 52.7 ng·h/mL; clearance [7, 18]: 158 mL/min/kg; Vd [8]: 2.85 L/kg; half-life [9]: 25 min; concentration at 24 h [10]: 0.1 ng/mL; concentration at 4 h [11]: 0.1 ng/mL; Tmax [12]: 15 min; Binding [13]: 100%; Lipophilicity [14]: 4.27 =; remaining at 0.5 h, 1 µM [15]: 50.9%
–	COc1ccc(-c2nnc3ccc(-c4cccc(C(C)C)c4)cn23)cc1	–	24.2	40.8	–	Lipophilicity [14]: 4.71 =
–	CC(C)Oc1cccc(-c2cn3c(-c4cnn(Cc5ccccc5)c4)cnc3cn2)c1	> 25000	> 25	39.4	–	–
–	COc1ccc(-c2cnc3cnc(-c4cccc(Cl)c4)cn23)cc1	12200	13.1	> 50	–	–
–	CC(C)Oc1cccc(-c2cn3c(-c4ccc5[nH]ncc5c4)cnc3cn2)c1	7190	7.5	22.2	–	–
29.8 (≈ 11.9 µg/mL)	COc1ccc(-c2c(C)nn3cnc(-c4cccc(C(F)(F)F)c4)cc23)cc1O	–	0.785	–	–	AUC(0-inf) [6]: 43.2 ng·h/mL; clearance [7, 18]: 195 mL/min/kg; Vd [8]: 3.18 L/kg; half-life [9]: 14.4 min; concentration at 24 h [10]: 0.1 ng/mL; concentration at 4 h [11]: 0.1 ng/mL; Binding [13]: 99.935%; Lipophilicity [14]: 3.73 =; remaining at 0.5 h, 1 µM [15]: 45.1%
–	COc1ccc(-c2cnc3cnc(-c4cccc(C(C)C)c4)cn23)cc1	1850	2.43	9.04	–	Lipophilicity [14]: 5.36 =
1.73 (≈ 0.701 µg/mL)	Cc1nc2cnc(-c3cccc(C(F)(F)F)c3)cn2c1-c1c(F)cc(O)cc1F	–	0.172	–	8.4	bioavailability [5]: 4%; AUC(0-inf) [6]: 99.6 ng·h/mL; clearance [7, 18]: 86 mL/min/kg; Vd [8]: 1.8 L/kg; half-life [9]: 27.5 min; concentration at 24 h [10]: 0.1 ng/mL; concentration at 4 h [11]: 2.67 ng/mL; Tmax [12]: 15 min; Binding [13]: 99.88%; Lipophilicity [14]: 3.81 =; remaining at 0.5 h, 1 µM [15]: 42.3%
–	CCOc1cccc(-c2cn3c(-c4ccc(OC)cc4)cnc3cn2)c1	12100	11	37.7	–	–
–	COc1ccc(-c2cnc3cnc(-c4cccc(OC)c4)cn23)cc1	6750	12.6	> 49.9	–	–
1.23 (≈ 0.427 µg/mL)	CC(C)c1cccc(-c2cn3c(-c4ccc(O)cc4F)cnc3cn2)c1	262	0.636	11.1	> 11.1	–
–	COc1ccc(-c2nnc3ccc(-c4cccc5c4OCC5)cn23)cc1OC	–	24.8	27.6	–	–
–	CCc1cccc(-c2cn3c(-c4ccc(OC)c(OC)c4)cnc3cn2)c1	1060	2.79	29.9	–	–
–	COc1ccc(-c2nnc3ccc(-c4cccc(C(C)C)c4)cn23)cn1	–	24.2	45.8	–	–
–	COc1ccc(-c2cnc3cnc(-c4cccc(OC(C)C)c4)cn23)c(OC)c1	12700	12.5	> 48.9	–	–
1.05 (≈ 0.529 µg/mL)	COc1ccc(-c2c(C(F)(F)F)nc3cnc(-c4cccc(C(F)(F)C(F)(F)F)c4)cn23)cc1O	21	< 0.0106	–	> 11.1	bioavailability [5]: 9.77%; AUC [6]: 0.153 µg·h/mL; clearance [7]: 54.3 mL/min/kg; Vd [8]: 4.94 L/kg; half-life [9]: 127 min; concentration at 24 h [10]: 0.1 ng/mL; concentration at 4 h [11]: 8.54 ng/mL; Tmax [12]: 15 min; Binding [13]: 99.98%; Lipophilicity [14]: 4.65 =; remaining at 0.5 h, 1 µM [15]: 75.3%
–	COc1cc(-c2cnc3cnc(-c4cccc(C(C)C)c4)cn23)ccc1O	1410	1.63	> 50	26	Lipophilicity [14]: 4.75 =
–	CC(C)Oc1cccc(-c2cn3c(-c4ccnc(C(F)(F)F)c4)cnc3cn2)c1	> 25000	> 25	> 49.2	–	–
3.49 (≈ 1.35 µg/mL)	Cc1nc2cnc(-c3cccc(C(F)(F)F)c3)cn2c1-c1ccc(O)cc1F	290	< 0.614	18.7	–	remaining at 0.5 h, 1 µM [15]: 31.5%
0.0917 (≈ 0.0456 µg/mL)	Fc1ccc(-c2cn3c(-c4ccc5[nH]ncc5c4F)c(C(F)(F)F)nc3cn2)cc1CC(F)(F)F	11.9	0.0104	–	5.3	bioavailability [5]: 52.5%; AUC(0-inf) [6]: 328 ng·h/mL; clearance [7, 18]: 25.5 mL/min/kg; Vd [8]: 3.28 L/kg; half-life [9]: 165 min; concentration at 24 h [10]: 0.971 ng/mL; concentration at 4 h [11]: 57.2 ng/mL; Tmax [12]: 30 min; remaining at 1.5 h, 1 µM [17]: 55.8%
–	CC(C)c1cccc(-c2cn3c(-c4ccc(O)c(F)c4)cnc3cn2)c1	823	1.32	> 50	> 30	–
–	CC(C)Oc1cccc(-c2ccc3nnc(-c4ccc(O)cc4)n3c2)c1	–	> 25	> 50	–	–
1.5 (≈ 0.656 µg/mL)	CCc1nc2cnc(-c3ccc(F)c(C(F)(F)F)c3)cn2c1-c1c(F)cc(O)cc1F	52.8	0.0514	–	8.3	bioavailability [5]: 47.7%; AUC(0-inf) [6]: 464 ng·h/mL; clearance [7, 18]: 18 mL/min/kg; Vd [8]: 8.79 L/kg; half-life [9]: 600 min; concentration at 24 h [10]: 12.3 ng/mL; concentration at 4 h [11]: 50.3 ng/mL; Tmax [12]: 15 min; remaining at 1.5 h, 1 µM [17]: 36%
–	CC(C)c1cccc(-c2ccc3nnc(-c4cccc(NS(C)(=O)=O)c4)n3c2)c1	–	24.6	> 50	–	–
–	COc1ccc(-c2cnc3cnc(-c4ccc(N5CCN(C)CC5)nc4)cn23)cc1	> 25000	15	20.9	–	–
–	Oc1ccc(-c2cnc3ccc(-c4cccc(C(F)(F)F)c4)nn23)c(F)c1	> 25000	> 25	> 50	–	–
1.19 (≈ 0.409 µg/mL)	Cc1nc2cnc(-c3cccc(C(C)C)c3)cn2c1-c1ccc(O)cc1	< 430	< 0.421	> 50	> 11.5	–
–	COc1ccc(-c2cnc3cnc(-c4cccc(OC(C)C)c4)cn23)cc1OC	5560	9.51	28.7	–	–
0.672 (≈ 0.278 µg/mL)	CCc1nc2cnc(-c3cccc(C(F)(F)F)c3)cn2c1-c1ccc(OC)c(O)c1	< 133	0.0829	> 50	> 30	Lipophilicity [14]: 3.97 =

SMILES	solubility kinetic at 24 h [16] [µM]	EC50 (Schistosoma mansoni [1]) [nM]	EC50 (Schistosoma mansoni [2]) [µM]	CC50 [3] [µM]	CC50 [4] [µM]	also measured
COc1ccc(-c2c(C(C)C)nc3cnc(-c4cccc(C(F)(F)F)c4)cn23)cc1OP(=O)(O)O	209 (≈ 106 µg/mL)	–	0.241	–	19.2	AUC(0-inf) [6]: 25 ng·h/mL; clearance [7, 18]: 345 mL/min/kg; Vd [8]: 4.06 L/kg; half-life [9]: 22.6 min; concentration at 24 h [10]: 0.1 ng/mL; concentration at 4 h [11]: 0.1 ng/mL; Binding [13]: 96.79%; Lipophilicity [14]: 0.09 =; remaining at 0.5 h, 1 µM [15]: 51.1%
